Laboratory results as given in ChEMBL document CHEMBL1671657, “MurF inhibitors with antibacterial activity: effect on muropeptide levels” (Antimicrob Agents Chemother, 2009).
Values after ≈ are worked out from the molar mass of the structure shown. Active and inactive are the calls of the source. The calls are words filed in the database; no cut-off is given here.

What was measured:
Escherichia coli [1] = test: Inhibition of LPS-deficient Escherichia coli OC2530 MurF assessed as UDP-MurNAc-pentapeptide product level at 2 times MIC by HPLC (reference value: 1 mAU)
Staphylococcus aureus [2] = test: Antimicrobial activity against methicillin-resistant Staphylococcus aureus OC2878 by broth microdilution method; type: functional
Procedure, shortened: (§1)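 CLSI broth microdilution MIC; strains from the sponsor's in-house collection.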

Enterococcus faecium [3] = test: Antimicrobial activity against Enterococcus faecium OC3312 by broth microdilution method; type: functional
Procedure, shortened: (§2)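 MICs by CLSI broth microdilution. Where polymyxin B nonapeptide was included, it was present at 2 μg/ml alongside the test compound.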

Escherichia coli [4] = test: Antimicrobial activity against Escherichia coli OC2605 by broth microdilution method; type: functional; procedure, shortened: as §1
Staphylococcus aureus [5] = test: Antimicrobial activity against Staphylococcus aureus ATCC 29213 by broth microdilution method; type: functional; procedure, shortened: as §2
Escherichia coli [6] = test: Antimicrobial activity against LPS-deffective Escherichia coli OC2530 assessed as log reduction in bacterial count at 4 times MIC after 30 mins relative to control; type: functional
Staphylococcus aureus [7] = test: Antimicrobial activity against Staphylococcus aureus OC4172 by broth microdilution method in presence of polymyxin B nonapeptide; type: functional; procedure, shortened: as §2
Escherichia coli [8] = test: Antimicrobial activity against LPS-deffective Escherichia coli OC2530 at 0.5 times MIC after 30 mins relative to control; type: functional, organism-based
Escherichia coli [9] = test: Inhibition of LPS-deficient Escherichia coli OC2530 MurF harboring pASK plasmid assessed as UDP-MurNAc-pentapeptide product level at 2 times MIC by HPLC (Rvb =880 +/- 17 mAU)
Procedure, shortened: (§3)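 Compound added at 2× MIC from 500× stock (DMSO control). After 30 min, muropeptides extracted and quantified by HPLC peak area (mAU); representative of two independent experiments.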

Escherichia coli [10] = test: Inhibition of LPS-deficient Escherichia coli OC2530 MurF harboring pMurF plasmid assessed as UDP-MurNAc-tripeptide substrate level at 2 times MIC by HPLC (reference value: 220 +/- 65 mAU); procedure, shortened: as §3
Escherichia coli [11] = test: Inhibition of LPS-deficient Escherichia coli OC2530 MurF harboring pASK plasmid assessed as UDP-MurNAc-tripeptide substrate level at 2 times MIC by HPLC (reference value: 63 +/- 4 mAU); procedure, shortened: as §3
Escherichia coli [12] = test: Antimicrobial activity against LPS-deffective Escherichia coli OC2530 harboring pASK plasmid by broth microdilution method in presence of chloramphenicol; type: functional
Procedure, shortened: (§4)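 CLSI broth microdilution MIC for OC2530 carrying plasmid (empty pASK or pMurF). Medium contained chloramphenicol 3 μg/ml to keep the plasmid and AHT 100 ng/ml to induce MurF expression.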

Escherichia coli [13] = test: Inhibition of LPS-deficient Escherichia coli OC2530 MurF assessed as UDP-MurNAc-pentapeptide product level at 4 times MIC by HPLC (reference value: 1 mAU)
Escherichia coli [14] = test: Antimicrobial activity against LPS-deffective Escherichia coli OC2530 at MIC after 30 mins relative to control; type: functional, organism-based
Escherichia coli [15] = test: Antimicrobial activity against LPS-deffective Escherichia coli OC2530 assessed as cell aggregation at 0.5 times MIC by TEM relative to untreated control; type: functional, organism-based
Procedure, shortened: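 At 5 h, cells were fixed in 1% glutaraldehyde (final) for 1 h at room temperature, pelleted, and resuspended in PBS. They were negatively stained with 1% ammonium molybdate and imaged by TEM at ×15,000.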

Staphylococcus aureus [16] = test: Antimicrobial activity against methicillin-resistant Staphylococcus aureus OC2878 by broth microdilution method in presence of polymyxin B nonapeptide; type: functional
Procedure, shortened: (§5)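 CLSI broth microdilution MIC run in the presence of polymyxin B nonapeptide (PMBN) at 2 μg/ml as a permeabilizer.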

Staphylococcus aureus [17] = test: Antimicrobial activity against methicillin-resistant Staphylococcus aureus OC3726 by broth microdilution method in presence of polymyxin B nonapeptide; type: functional; procedure, shortened: as §5
Escherichia coli [18] = test: Antimicrobial activity against Escherichia coli OC9040 by broth microdilution method; type: functional; procedure, shortened: as §2
Enterococcus faecium [19] = test: Antimicrobial activity against Enterococcus faecium OC3312 by broth microdilution method in presence of polymyxin B nonapeptide; type: functional; procedure, shortened: as §2
Escherichia coli [20] = test: Antimicrobial activity against LPS-deffective Escherichia coli OC2530 assessed as log reduction in bacterial count at 2 times MIC after 30 mins relative to control; type: functional
Escherichia coli [21] = test: Bactericidal activity against LPS-deffective Escherichia coli OC2530 assessed as log reduction in bacterial count at =>2 times MIC after 3 hrs relative to control; type: functional
Escherichia coli [22] = test: Antimicrobial activity against LPS-deffective Escherichia coli OC2530 at 0.5 times MIC after 4 hrs by light microscopy relative to control; type: functional, organism-based
Procedure, shortened: (§6)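 Cells were fixed on a glass slide under a coverslip and viewed by light microscopy at ×100/×1.25 oil immersion. Representative images were taken.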

Escherichia coli [23] = test: Inhibition of LPS-deficient Escherichia coli OC2530 MurF assessed as UDP-MurNAc-tripeptide substrate level at 0.5 times MIC by HPLC (reference value: 1 mAU)
Staphylococcus aureus [24] = test: Antimicrobial activity against Staphylococcus aureus OC4172 by broth microdilution method; type: functional; procedure, shortened: as §2
Escherichia coli [25] = test: Antimicrobial activity against Escherichia coli ATCC 25922 by broth microdilution method in presence of polymyxin B nonapeptide; type: functional; procedure, shortened: as §2
Escherichia coli [26] = test: Antimicrobial activity against LPS-deffective Escherichia coli OC2530 at =< MIC after 3 hrs relative to untreated control; type: functional, organism-based
Escherichia coli [27] = test: Inhibition of LPS-deficient Escherichia coli OC2530 MurF assessed as UDP-MurNAc-pentapeptide product level at 0.5 times MIC by HPLC (reference value: 1 mAU)
[28] = Inhibition of Escherichia coli MurF
Escherichia coli [29] = test: Antimicrobial activity against LPS-deffective Escherichia coli OC2530 assessed as growth inhibition at MIC by light microscopy; type: functional, organism-based
Escherichia coli [30] = test: Antimicrobial activity against LPS-deffective Escherichia coli OC2530 at 0.5 times MIC by light microscopy relative to control; type: functional, organism-based; procedure, shortened: as §6
Escherichia coli [31] = test: Antimicrobial activity against Escherichia coli OC2605 by broth microdilution method in presence of polymyxin B nonapeptide; type: functional; procedure, shortened: as §2
Escherichia coli [32] = test: Bactericidal activity against LPS-deffective Escherichia coli OC2530 assessed as log reduction in bacterial count at 2 times MIC after 3 hrs relative to control; type: functional
Escherichia coli [33] = test: Inhibition of LPS-deficient Escherichia coli OC2530 MurF assessed as UDP-MurNAc-tripeptide substrate level at MIC by HPLC (reference value: 1 fold of control)
Escherichia coli [34] = test: Antimicrobial activity against LPS-deffective Escherichia coli OC2530 assessed as cell lysis at 2 times MIC by light microscopy; type: functional, organism-based; procedure, shortened: as §6
Escherichia coli [35] = test: Inhibition of LPS-deficient Escherichia coli OC2530 MurF assessed as UDP-MurNAc-pentapeptide product level at MIC by HPLC (reference value: 1 fold of control)
Enterococcus faecalis [36] = test: Antimicrobial activity against Enterococcus faecalis ATCC 29212 by broth microdilution method; type: functional; procedure, shortened: as §2
Escherichia coli [37] = test: Antimicrobial activity against LPS-deffective Escherichia coli OC2530 at MIC after 3 hrs relative to untreated control; type: functional
Escherichia coli [38] = test: Antimicrobial activity against LPS-deffective Escherichia coli OC2530 assessed as cell lysis at 4 times MIC by light microscopy; type: functional, organism-based; procedure, shortened: as §6
Escherichia coli [39] = test: Antimicrobial activity against LPS-deffective Escherichia coli OC2530 harboring pMurF plasmid by broth microdilution method in presence of chloramphenicol; type: functional; procedure, shortened: as §4
Escherichia coli [40] = test: Antimicrobial activity against Escherichia coli OC9040 by broth microdilution method in presence of polymyxin B nonapeptide; type: functional; procedure, shortened: as §2
Escherichia coli [41] = test: Antimicrobial activity against Escherichia coli ATCC 25922 by broth microdilution method; type: functional; procedure, shortened: as §2
Staphylococcus aureus [42] = test: Antimicrobial activity against Staphylococcus aureus ATCC 29213 by broth microdilution method in presence of polymyxin B nonapeptide; type: functional; procedure, shortened: as §2
Escherichia coli [43] = test: Antimicrobial activity against LPS-deffective Escherichia coli OC2530 by broth microdilution method; type: functional; procedure, shortened: as §2
Escherichia coli [44] = test: Antimicrobial activity against LPS-deffective Escherichia coli OC2530 assessed as cell aggregation at 0.5 times MIC by light microscopy relative to untreated control; type: functional, organism-based; procedure, shortened: as §6
Enterococcus faecalis [45] = test: Antimicrobial activity against Enterococcus faecalis ATCC 29212 by broth microdilution method in presence of polymyxin B nonapeptide; type: functional; procedure, shortened: as §2
Escherichia coli [46] = test: Inhibition of LPS-deficient Escherichia coli OC2530 MurF harboring pMurF plasmid assessed as UDP-MurNAc-pentapeptide product level at 2 times MIC by HPLC (reference value: 2674 +/- 696 mAU); procedure, shortened: as §3
Escherichia coli [47] = test: Inhibition of LPS-deficient Escherichia coli OC2530 MurF assessed as UDP-MurNAc-tripeptide substrate level at 4 times MIC by HPLC (reference value: 1 mAU)
Escherichia coli [48] = test: Inhibition of LPS-deficient Escherichia coli OC2530 MurF assessed as UDP-MurNAc-tripeptide substrate level at 2 times MIC by HPLC (reference value: 1 mAU)
Staphylococcus aureus [49] = test: Antimicrobial activity against methicillin-resistant Staphylococcus aureus OC3726 by broth microdilution method; type: functional; procedure, shortened: as §1
Escherichia coli [50] = test: Antimicrobial activity against LPS-deffective Escherichia coli OC2530 by broth microdilution method in presence of polymyxin B nonapeptide; type: functional; procedure, shortened: as §2

COc1ccc2nc(OC)c([C@@H](c3ccccc3)[C@](O)(CCN(C)C)c3ccccc3)cc2c1
Activity (fold of control) (Escherichia coli [1]): 0.33
MIC (Staphylococcus aureus [2]): > 32 µg/mL
MIC (Enterococcus faecium [3]): > 32 µg/mL
MIC (Escherichia coli [4]): > 32 µg/mL
MIC (Staphylococcus aureus [5]): > 32 µg/mL
FC (Escherichia coli [6]): 2
MIC (Staphylococcus aureus [7]): > 32 µg/mL
Activity (Escherichia coli [8]): Active
Activity (Escherichia coli [9]): 213 mAU
Activity (Escherichia coli [10]): 933 mAU
Activity (Escherichia coli [11]): 1200 mAU
MIC (Escherichia coli [12]): 16 µg/mL
Activity (fold of control) (Escherichia coli [13]): 0.15
Activity (Escherichia coli [14]): Active
Activity (Escherichia coli [15]): Active
MIC (Staphylococcus aureus [16]): > 32 µg/mL
MIC (Staphylococcus aureus [17]): > 32 µg/mL
MIC (Escherichia coli [18]): > 32 µg/mL
MIC (Enterococcus faecium [19]): > 32 µg/mL
FC (Escherichia coli [20]): 1
FC (Escherichia coli [21]): 5
Activity (Escherichia coli [22]): Active
Activity (fold of control) (Escherichia coli [23]): 6
MIC (Staphylococcus aureus [24]): > 32 µg/mL
MIC (Escherichia coli [25]): 8 µg/mL
Activity (Escherichia coli [26]): inactive
Activity (fold of control) (Escherichia coli [27]): 1.62
IC50 [28]: 24 µM
Activity (Escherichia coli [29]): Active
Activity (Escherichia coli [30]): inactive
MIC (Escherichia coli [31]): 4 µg/mL
FC (Escherichia coli [32]): 5
Activity (fold of control) (Escherichia coli [33]): 27
Activity (Escherichia coli [34]): Active
Activity (fold of control) (Escherichia coli [35]): 1.48
MIC (Enterococcus faecalis [36]): > 32 µg/mL
fold change (FC) (Escherichia coli [37]): 0.3
Activity (Escherichia coli [38]): Active
MIC (Escherichia coli [39]): 16 µg/mL
MIC (Escherichia coli [40]): 8 µg/mL
MIC (Escherichia coli [41]): > 32 µg/mL
MIC (Staphylococcus aureus [42]): > 32 µg/mL
MIC (Escherichia coli [43]): 8 µg/mL (≈ 17.5 µM)
Activity (Escherichia coli [44]): Active
MIC (Enterococcus faecalis [45]): > 32 µg/mL
Activity (Escherichia coli [46]): 351 mAU
Activity (fold of control) (Escherichia coli [47]): 63
Activity (fold of control) (Escherichia coli [48]): 89
MIC (Staphylococcus aureus [49]): > 32 µg/mL
MIC (Escherichia coli [50]): 2 µg/mL
